Reference: ChEMBL document CHEMBL5230171, “Expanding the structure-activity relationships of alkynyl diphenylurea scaffold as promising antibacterial agents” (RSC Med Chem, 2023)
≈ marks a conversion by molar mass, not a printed value. Calls of active or inactive are those of the source. The calls are words filed in the database; no cut-off is given here.

How the values were obtained:
[1] = test system: Staphylococcus aureus; assay: Antibacterial activity against methicillin resistant Staphylococcus aureus 123 assessed as inhibition of bacterial growth incubated for 18 to 20 hrs by CLSI protocol based broth microdilution method; format: functional; details: time 18-20 hrs
How it was run: (§1)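 Broth microdilution against staphylococcal clinical isolates. Each strain was prepared as a 0.5 McFarland suspension and diluted in cation-adjusted Mueller Hinton broth to ~5 × 10^5 CFU mL−1. Serial dilutions of test agents in DMSO stock were incubated with the bacteria, and the MIC was recorded.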

[2] = test system: Staphylococcus aureus; assay: Antibacterial activity against methicillin resistant Staphylococcus aureus 386 assessed as inhibition of bacterial growth at 0.5 ug/ml incubated for 18 to 20 hrs by CLSI protocol based broth microdilution method; format: functional, organism-based; details: dose 0.5 µg/ml, time 18-20 hrs
[3] = test system: Staphylococcus aureus; assay: Antibacterial activity against vancomycin resistant Staphylococcus aureus 12 assessed as inhibition of bacterial growth incubated for 18 to 20 hrs by CLSI protocol based broth microdilution method; format: functional; details: time 18-20 hrs; how it was run: as §1
[4] = test system: Enterococcus faecalis; assay: Antibacterial activity against Enterococcus faecalis 51299 assessed as inhibition of bacterial growth incubated for 18 to 20 hrs by CLSI protocol based broth microdilution method; format: functional; details: time 18-20 hrs
How it was run: (§2)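 Enterococci and L. monocytogenes were diluted from a 0.5 McFarland suspension in TSB. They were incubated with serial dilutions of test agent in broth microdilution, and the MIC was recorded.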

[5] = test system: Staphylococcus aureus; assay: Antibacterial activity against methicillin resistant Staphylococcus aureus 386 assessed as inhibition of bacterial growth incubated for 18 to 20 hrs by CLSI protocol based broth microdilution method; format: functional; details: time 18-20 hrs; how it was run: as §1
[6] = test system: Staphylococcus aureus; assay: Antibacterial activity against methicillin resistant Staphylococcus aureus 384 assessed as inhibition of bacterial growth incubated for 18 to 20 hrs by CLSI protocol based broth microdilution method; format: functional; details: time 18-20 hrs; how it was run: as §1
[7] = test system: Streptococcus pneumoniae; assay: Antibacterial activity against Streptococcus pneumoniae 700677 assessed as inhibition of bacterial growth incubated for 18 to 20 hrs by CLSI protocol based broth microdilution method; format: functional; details: time 18-20 hrs
How it was run: (§3)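 Streptococci were diluted from a 0.5 McFarland suspension in cation-adjusted Mueller Hinton broth with 5% lysed horse blood. They were incubated with serial dilutions of test agent in broth microdilution, and the MIC was recorded.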

[8] = test system: Staphylococcus aureus; assay: Antibacterial activity against methicillin resistant Staphylococcus aureus 385 assessed as inhibition of bacterial growth incubated for 18 to 20 hrs by CLSI protocol based broth microdilution method; format: functional; details: time 18-20 hrs; how it was run: as §1
[9] = test system: Staphylococcus aureus; assay: Antibacterial activity against methicillin resistant Staphylococcus aureus 385 assessed as inhibition of bacterial growth at 0.5 ug/ml incubated for 18 to 20 hrs by CLSI protocol based broth microdilution method; format: functional, organism-based; details: dose 0.5 µg/ml, time 18-20 hrs
[10] = test system: Staphylococcus aureus; assay: Antibacterial activity against vancomycin resistant Staphylococcus aureus 9 assessed as inhibition of bacterial growth at 0.5 ug/ml incubated for 18 to 20 hrs by CLSI protocol based broth microdilution method; format: functional, organism-based; details: dose 0.5 µg/ml, time 18-20 hrs
[11] = test system: Listeria monocytogenes; assay: Antibacterial activity against Listeria monocytogenes 19111 assessed as inhibition of bacterial growth incubated for 18 to 20 hrs by CLSI protocol based broth microdilution method; format: functional; details: time 18-20 hrs; how it was run: as §2
[12] = test system: Streptococcus pyogenes; assay: Antibacterial activity against Streptococcus pyogenes MGAS 9882 assessed as inhibition of bacterial growth incubated for 18 to 20 hrs by CLSI protocol based broth microdilution method; format: functional; details: time 18-20 hrs; how it was run: as §3
[13] = test system: Streptococcus mutans; assay: Antibacterial activity against Streptococcus mutans 25175 assessed as inhibition of bacterial growth incubated for 18 to 20 hrs by CLSI protocol based broth microdilution method; format: functional; details: time 18-20 hrs; how it was run: as §3
[14] = test system: Vero; assay: Cytotoxicity against African green monkey Vero cells assessed as reduction in cell viability at 64 ug/ml incubated for 24 hrs by MTS assay; format: toxicity, cell-based; details: chlorocebus sabaeus, dose 64 µg/ml
How it was run: (§4)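 Vero or HaCaT cells were exposed to 32, 64 and 128 μg mL−1 compound in triplicate for 24 h at 37 °C, 5% CO2, with a DMSO control. MTS was then added for 4 h and OD490 read. Analysis used two-way ANOVA with Dunnett's post hoc test (p < 0.05).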

[15] = test system: Staphylococcus aureus; assay: Antibacterial activity against methicillin sensitive Staphylococcus aureus 6538 assessed as inhibition of bacterial growth incubated for 18 to 20 hrs by CLSI protocol based broth microdilution method; format: functional; details: time 18-20 hrs; how it was run: as §1
[16] = test system: Staphylococcus aureus; assay: Antibacterial activity against methicillin resistant Staphylococcus aureus 123 assessed as inhibition of bacterial growth at 0.5 ug/ml incubated for 18 to 20 hrs by CLSI protocol based broth microdilution method; format: functional, organism-based; details: dose 0.5 µg/ml, time 18-20 hrs
[17] = test system: Staphylococcus aureus; assay: Antibacterial activity against vancomycin resistant Staphylococcus aureus 9 assessed as inhibition of bacterial growth incubated for 18 to 20 hrs by CLSI protocol based broth microdilution method; format: functional; details: time 18-20 hrs; how it was run: as §1
[18] = test system: Staphylococcus aureus; assay: Antibacterial activity against methicillin sensitive Staphylococcus aureus 6538 assessed as inhibition of bacterial growth at 0.5 ug/ml incubated for 18 to 20 hrs by CLSI protocol based broth microdilution method; format: functional, organism-based; details: dose 0.5 µg/ml, time 18-20 hrs
How it was run: (§5)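 Staphylococcal and E. coli strains were diluted from a 0.5 McFarland suspension in cation-adjusted Mueller Hinton broth to ~5 × 10^5 CFU mL−1. They were incubated with serial dilutions of test agent in broth microdilution, and the MIC was recorded.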

[19] = test system: Staphylococcus aureus; assay: Antibacterial activity against methicillin resistant Staphylococcus aureus 119 assessed as inhibition of bacterial growth at 0.5 ug/ml incubated for 18 to 20 hrs by CLSI protocol based broth microdilution method; format: functional, organism-based; details: dose 0.5 µg/ml, time 18-20 hrs
[20] = test system: Staphylococcus aureus; assay: Antibacterial activity against vancomycin resistant Staphylococcus aureus 10 assessed as inhibition of bacterial growth at 0.5 ug/ml incubated for 18 to 20 hrs by CLSI protocol based broth microdilution method; format: functional, organism-based; details: dose 0.5 µg/ml, time 18-20 hrs
[21] = test system: Staphylococcus aureus; assay: Antibacterial activity against vancomycin resistant Staphylococcus aureus 12 assessed as inhibition of bacterial growth at 0.5 ug/ml incubated for 18 to 20 hrs by CLSI protocol based broth microdilution method; format: functional, organism-based; details: dose 0.5 µg/ml, time 18-20 hrs
[22] = test system: Staphylococcus epidermidis; assay: Antibacterial activity against Staphylococcus epidermidis 101 assessed as inhibition of bacterial growth incubated for 18 to 20 hrs by CLSI protocol based broth microdilution method; format: functional; details: time 18-20 hrs; how it was run: as §5
[23] = test system: Staphylococcus aureus; assay: Antibacterial activity against methicillin resistant Staphylococcus aureus 384 assessed as inhibition of bacterial growth at 0.5 ug/ml incubated for 18 to 20 hrs by CLSI protocol based broth microdilution method; format: functional, organism-based; details: dose 0.5 µg/ml, time 18-20 hrs
[24] = test system: Staphylococcus aureus; assay: Antibacterial activity against methicillin sensitive Staphylococcus aureus 107 assessed as inhibition of bacterial growth incubated for 18 to 20 hrs by CLSI protocol based broth microdilution method; format: functional; details: time 18-20 hrs; how it was run: as §1
[25] = test system: Staphylococcus aureus; assay: Antibacterial activity against methicillin resistant Staphylococcus aureus 119 assessed as inhibition of bacterial growth incubated for 18 to 20 hrs by CLSI protocol based broth microdilution method; format: functional; details: time 18-20 hrs; how it was run: as §1
[26] = test system: Enterococcus faecium; assay: Antibacterial activity against Enterococcus faecium 700221 assessed as inhibition of bacterial growth incubated for 18 to 20 hrs by CLSI protocol based broth microdilution method; format: functional; details: time 18-20 hrs; how it was run: as §2
[27] = test system: Staphylococcus aureus; assay: Antibacterial activity against vancomycin resistant Staphylococcus aureus 10 assessed as inhibition of bacterial growth incubated for 18 to 20 hrs by CLSI protocol based broth microdilution method; format: functional; details: time 18-20 hrs; how it was run: as §1
[28] = test system: Streptococcus pneumoniae; assay: Antibacterial activity against Streptococcus pneumoniae 51916 assessed as inhibition of bacterial growth incubated for 18 to 20 hrs by CLSI protocol based broth microdilution method; format: functional; details: time 18-20 hrs; how it was run: as §3
[29] = test system: Streptococcus pyogenes; assay: Antibacterial activity against Streptococcus pyogenes MGAS 1882 assessed as inhibition of bacterial growth incubated for 18 to 20 hrs by CLSI protocol based broth microdilution method; format: functional; details: time 18-20 hrs; how it was run: as §3
[30] = test system: Staphylococcus aureus; assay: Antibacterial activity against methicillin sensitive Staphylococcus aureus 107 assessed as inhibition of bacterial growth at 0.5 ug/ml incubated for 18 to 20 hrs by CLSI protocol based broth microdilution method; format: functional, organism-based; details: dose 0.5 µg/ml, time 18-20 hrs; how it was run: as §5
[31] = test system: Staphylococcus aureus; assay: Antibacterial activity against methicillin resistant Staphylococcus aureus NRS384 USA300 assessed as inhibition of bacterial growth incubated for 18 to 20 hrs by CLSI protocol based broth microdilution method; format: functional; details: time 18-20 hrs; how it was run: as §1
[32] = Cytotoxicity against human HaCaT cells assessed as tolerance by measuring cell viability at 64 ug/ml incubated for 24 hrs by MTS assay relative to control; format: toxicity, cell-based; details: at 64 µg/mL, read-out: Activity; how it was run: as §4

Compound	Activity [2]	Activity [9]	Activity [10]	Activity [14]	Activity [16]	Activity [18]	Activity [19]	Activity [20]	Activity [21]	Activity [23]	Activity [30]	MIC ([31]; read-out: MIC) [µg/mL]	viability at 24 h, 64 ug/ml [32] [%]	also measured
C/C(=N\NC(=N)N)c1ccc(NC(=O)Nc2ccc(C#CCC(C)C)cc2)cc1	Active	Active	Active	Non-Toxic	Active	Active	Active	Active	Active	Active	Active	0.5 (≈ 1.28 µM)	–	MIC [1]: 0.5 µg/mL (≈ 1.28 µM); MIC [3]: 0.5 µg/mL (≈ 1.28 µM); MIC [4]: 0.5 µg/mL (≈ 1.28 µM); MIC [5]: 0.5 µg/mL (≈ 1.28 µM); MIC [6]: 0.5 µg/mL (≈ 1.28 µM); MIC [7]: 0.5 µg/mL (≈ 1.28 µM); MIC [8]: 0.5 µg/mL (≈ 1.28 µM); MIC [11]: 0.5 µg/mL (≈ 1.28 µM); MIC [12]: 0.5 µg/mL (≈ 1.28 µM); MIC [13]: 0.5 µg/mL (≈ 1.28 µM); MIC [15]: 0.5 µg/mL (≈ 1.28 µM); MIC [17]: 0.5 µg/mL (≈ 1.28 µM); MIC [22]: 0.5 µg/mL (≈ 1.28 µM); MIC [24]: 0.5 µg/mL (≈ 1.28 µM); MIC [25]: 0.5 µg/mL (≈ 1.28 µM); MIC [26]: 0.5 µg/mL (≈ 1.28 µM); MIC [27]: 0.5 µg/mL (≈ 1.28 µM); MIC [28]: 0.5 µg/mL (≈ 1.28 µM); MIC [29]: 0.5 µg/mL (≈ 1.28 µM)
C/C(=N\NC(=N)N)c1ccc(NC(=O)Nc2ccc(C#CC3CCCC3)cc2)cc1	Active	Active	Active	Non-Toxic	Active	Active	Active	Active	Active	Active	Active	–	100	MIC [31]: 2 µg/mL (≈ 4.97 µM)
CCCCCC#Cc1ccc(NC(=O)Nc2ccc(/C(C)=N/NC(=N)N)cc2)cc1	Active	Active	Active	Non-Toxic	Active	Active	Active	Active	Active	Active	Active	0.5 (≈ 1.24 µM)	100	–
